Published values collected from several papers.
Lines come from different studies, so protocols differ.
Target: Receptor tyrosine-protein kinase erbB-4 (ERBB4, Homo sapiens, UniProt Q15303)

| Compound | assay | setting | remaining binding [%] |
| --- | --- | --- | --- |
| CNC(=O)[C@@H]1CC[C@@H](n2c(-c3ccc4cnccc4c3)nc3ccc(C(=O)NCc4cccc(C(N)=O)c4)cc32)C1 | binding, competition with immobilised ligand | 1 µM | 100 |
| COc1ccc2c(c1)O[C@H](c1ccc(OC)c(OC)c1)C[C@@H]2NC(=O)C1(c2ccc3c(c2)OC(F)(F)O3)CC1 | cell-free assay, competition with immobilised ligand | 1 µM | 94 |
| Cc1cnn2ncc(-c3ccnc(N(C)C)n3)c2c1 | binding | 1 µM | 65 |
| O=C(NCCCN1CCOCC1)c1ccc(Nc2nccc(-c3cc4ccccc4s3)n2)cc1 | binding, competition with immobilised ligand | 1 µM | 86 |
| c1cncc(-c2cccc(Nc3nccc(NC4CCCCC4)n3)c2)c1 | binding, competition with immobilised ligand | 10 µM | 85 |
| Nc1ncc2c(n1)-c1c([nH]c3ccc(C#CC4CC4)cc13)CCCC2 | binding, competition with immobilised ligand | 1 µM | 100 |
| CCC(=N\O)/C(C)=C/c1ccc(F)cc1 | cell-free assay, competition with immobilised ligand | 1 µM | 66 |
| O=C(NCCCN1CCOCC1)c1ccc(Nc2ncc(Cl)c(-c3ccc(Cl)s3)n2)cc1 | binding, competition with immobilised ligand | 1 µM | 100 |
| O=C(N[C@H]1CCCCC/C=C\C2C[C@@]2(C(=O)O)NC(=O)[C@@H]2C[C@@H](Oc3ccncc3)CN2C1=O)OC1CCCC1 (stereo partly shown) | binding, competition with immobilised ligand | 1 µM | 100 |
| CN(C)c1nccc(-c2cnc3ncccn23)n1 | binding | 1 µM | 89 |
| COc1cccc(CNC(=O)c2nc3scc(COCc4ccc(C(=O)O)cc4)c3c(=O)[nH]2)c1 | cell-free assay, competition with immobilised ligand | 1 µM | 86.1 |
| C=CC(=O)N1CCC(C(=O)NCC(=O)N2CCN(c3nc(-c4cnc(N)nc4C(F)F)nc(N4CCOCC4)n3)CC2)CC1 | binding, competition with immobilised ligand | 1 µM | 100 |
| C[C@H](NC(=O)c1cnc2n1[C@](C)(Cc1ccc(C#N)cc1)C(=O)N2c1cc(Cl)c(F)c(Cl)c1)C(=O)NC1(c2ccccn2)CC1 | cell-free assay, competition with immobilised ligand | 1 µM | 100 |
| O=C(c1ccc(Nc2nccc(-c3cc4ccccc4s3)n2)cc1)N1CCC(N2CCCC2)CC1 | binding, competition with immobilised ligand | 1 µM | 93 |
| N[C@@H]1CCN(c2nccc(-c3cnn4ncccc34)n2)C1 | binding | 1 µM | 100 |
| CCCCN(CCCC)C(=O)CN1C[C@@H](c2cc(OC)c3c(c2)OCO3)[C@H](C(=O)O)[C@H]1CC(C)(C)CCC | cell-free assay, competition with immobilised ligand | 1 µM | 95 |
| CN(c1nccc(-c2cnn3ncccc23)n1)C1CC1 | binding | 1 µM | 100 |
| CC(C)(C)c1ccc(-c2nc(CBr)nn2-c2cccc(O)c2)cc1 | cell-free assay, competition with immobilised ligand | 10 µM | 88 |
| c1cnn2ncc(-c3ccnc(N4CCC45COC5)n3)c2c1 | binding | 1 µM | 76 |
| O=C(Nc1c[nH]nc1C(=O)NC1CCNCC1)c1cc(F)cc(F)c1 | binding, competition with immobilised ligand | 1 µM | 100 |
| C[C@H]1CCN(c2nccc(-c3cnn4ncccc34)n2)C1 | binding | 1 µM | 81 |
| COc1cnc(Nc2cccc(S(N)(=O)=O)c2)nc1N1CCN(c2ccccc2)C(=O)C1 | binding, competition with immobilised ligand | 1 µM | 100 |
